{"source": "paper PMC3141282", "about": "(Hypertension, 2011)", "key": {"[1]": {"test_system": "megalin", "conditions": "scavenger receptor megalin; cited from earlier work"}, "[2]": {"test_system": "rabbit aortic smooth muscle cells", "conditions": "cited from earlier work"}, "[3]": {"test_system": "HEK 293T cells transfected with the empty vector (mock)", "assay": "[3H]arachidonic acid", "assay_type": "cell-based, Human", "conditions": "Ang-(1-7) during 15 min, 37 °C", "procedure,_shortened": "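They were washed with DMEM containing 2% BSA, then exposed to test peptide at 37 °C for the stated times. Supernatant radioactivity was counted, and total cellular radioactivity came from cells solubilized in 1 mol/L NaOH. Fractional release (% of total) was expressed as percent of unstimulated control (100%), mean ± SEM.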"}, "[4]": {"test_system": "HEK 293T cells transfected with the empty vector", "assay": "[125I]Ang-", "assay_type": "binding, Human"}, "[5]": {"test_system": "rat renal cortex", "conditions": "cited from earlier work"}, "[6]": {"test_system": "endothelial progenitor cells", "conditions": "cells from sham or infarcted rodents; cited from earlier work"}}}
{"substance": "Angiotensin-(1-7) [Ang-(1-7)]", "values": [{"measurement": "binding and internalization by megalin", "setting": "[1]", "value": "binds and internalizes Ang-(1-7)"}, {"measurement": "Ang-(1-7) response in releasing AA from tissue lipids and stimulating 6-keto-prostaglandin F1α production", "setting": "[2]", "value": "decrease in Ang-(1-7) response"}, {"measurement": "[3H]AA release, mock cells", "setting": "[3]", "value": "no changes in [^3H]AA release"}, {"measurement": "Ang-(1-7) binding", "setting": "[4]; 0.5 nmol/L [125I]Ang-(1-7), 4°C, 60 min", "value": "undetectable"}, {"measurement": "total binding", "setting": "[4]; 0.5 nmol/L [125I]Ang-(1-7), 4°C, 60 min, mean ± SEM", "value": "480±68", "unit": "cpm"}, {"measurement": "nonspecific binding", "setting": "[4]; in the presence of 10 μmol/L unlabeled Ang-(1-7), mean ± SEM", "value": "395±87", "unit": "cpm"}, {"measurement": "Ang-(1-7) response, phosphatidylcholine biosynthesis", "setting": "[5]", "value": "decrease in Ang-(1-7) response"}, {"measurement": "Ang-(1-7)-induced proliferation of endothelial progenitor cells, responsiveness", "setting": "[6]", "value": "attenuation in responsiveness"}]}
